For one experiment, the target named is T1, CtPilB (Chloracidobacterium thermophilum, UniProt G2LDI3).
T1 sequence (G2LDI3 140-614): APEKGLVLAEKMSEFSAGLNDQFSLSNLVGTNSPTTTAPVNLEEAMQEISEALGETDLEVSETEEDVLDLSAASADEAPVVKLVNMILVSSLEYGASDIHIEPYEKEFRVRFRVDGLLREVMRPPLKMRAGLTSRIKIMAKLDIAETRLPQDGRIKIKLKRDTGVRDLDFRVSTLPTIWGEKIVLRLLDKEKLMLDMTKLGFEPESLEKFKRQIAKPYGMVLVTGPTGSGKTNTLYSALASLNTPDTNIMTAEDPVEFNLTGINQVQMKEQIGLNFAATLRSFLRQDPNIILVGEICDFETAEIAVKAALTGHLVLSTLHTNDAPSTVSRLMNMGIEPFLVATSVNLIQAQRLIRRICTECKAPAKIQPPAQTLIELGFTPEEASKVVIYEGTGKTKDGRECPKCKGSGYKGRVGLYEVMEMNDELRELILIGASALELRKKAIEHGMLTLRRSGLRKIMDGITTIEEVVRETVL
Description: CtPilB ATPase malachite green assay. To be noted: for inhibition at 3 µM: read-out: % Inhib. 3 μM; for inhibition at 30 µM: read-out: % Inhib. 30 μM. The class given is biochemical. The essentials:
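N-terminally truncated CtPilB hexamer (lacking residues 1–139, purified), 3.3 nM, with 1 mM ATP, 2% DMSO and test compound, 54 °C, 30 min. Quenched with 30% TCA; phosphate detected by malachite green/ammonium molybdate, absorbance at 620 nm, room temperature. Screen at 3 and 30 μM with benserazide as benchmark; IC50 from concentration–response fits.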

The test system of another experiment is apyrase. Nature of the experiment: Apyrase ATPase selectivity assay. To be noted: varying concentrations up to 64 μM; 1 mM ATP, 37 °C, 30 min; p-value > 0.05. The class given is biochemical. The essentials: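 Commercial apyrase (6.7 × 10−7 U μl−1) with 1 mM ATP in 20 mM MES, 50 mM NaCl, 5 mM CaCl2, 1 mM DTT, 2% DMSO, test compound up to 64 μM, 37 °C, 30 min. Stopped with 30% TCA; released phosphate measured by malachite green assay. Biological experiments run in duplicate; concentrations compared statistically.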

Where a name gives a salt, the structure may show the parent alone. Read-outs that look alike come from different tables or passages of the source.

The source of these data is paper PMC12138345 (RSC Advances, 2025).

As for `N[C@H](CO)C(=O)N/N=C/c1cc(O)ccc1O` (mixture of isomers) [8f, (R,E)-2-Amino-N′-(2,5-dihydroxybenzylidene)-3-hydroxypropanehydrazide hydrochloride], on CtPilB, the inhibition at 3 µM was 40 ± 26% and the inhibition at 30 µM is 80 ± 16%.
`N[C@H](CO)C(=O)NNCc1cc(O)ccc1O` [7f, (R)-2-Amino-N′-(2,5-dihydroxybenzyl)-3-hydroxypropanehydrazide hydrochloride]: the inhibition at 30 µM on CtPilB stood at 45 ± 6%.
On to `NC(CO)C(=O)NNCc1ccc(O)c(O)c1O` (stereo not shown) [Benserazide, reference compound], for which the “Inhibition of apyrase ATPase activity” value in the experiment on apyrase is reported as “no significant difference”. For the same compound, at CtPilB, the IC50 (usually the concentration that gives 50% inhibition) came to 3680 nM, the inhibition at 3 µM is 34 ± 10% and the inhibition at 30 µM worked out at 80 ± 8%.
For the compound `N[C@H](CO)C(=O)N/N=C/c1ccc(O)c(O)c1O` [8j, (R,E)-2-Amino-3-hydroxy-N′-(2,3,4-trihydroxybenzylidene)propanehydrazide hydrochloride], at CtPilB, the inhibition at 3 µM was 35 ± 9% and the inhibition at 30 µM amounted to 84 ± 2%.
Regarding `N[C@H](CO)C(=O)N/N=C/c1ccc(O)cc1O` [8e, (R,E)-2-Amino-N′-(2,4-dihydroxybenzylidene)-3-hydroxypropanehydrazide hydrochloride], at CtPilB, the inhibition at 30 µM was 69 ± 10%.
The same measure, in the same setting: with `N[C@H](CO)C(=O)N/N=C/c1ccc(O)c(O)c1` [8i, (R,E)-2-Amino-N′-(3,4-dihydroxybenzylidene)-3-hydroxypropanehydrazide hydrochloride] the figure was 14 ± 4%; with `N[C@H](CO)C(=O)NNCc1ccc(O)cc1O` [7e, (R)-2-Amino-N′-(2,4-dihydroxybenzyl)-3-hydroxypropanehydrazide hydrochloride], 40 ± 2%; with `N[C@H](CO)C(=O)N/N=C/c1ccc(O)cc1` [8c, (R,E)-2-Amino-3-hydroxy-N′-(4-hydroxybenzylidene)propanehydrazide hydrochloride], 2 ± 3%.
On to `NCC(=O)N/N=C/c1c(O)cccc1O` [11a, (E)-2-Amino-N′-(2,6-dihydroxybenzylidene)acetohydrazide hydrochloride], for which, on CtPilB, the inhibition at 3 µM turned out to be 55 ± 8% and the inhibition at 30 µM is 92 ± 5%.
Turning to `N[C@H](CO)C(=O)NNCc1ccccc1O` [7a, (R)-2-Amino-3-hydroxy-N′-(2-hydroxybenzyl)propanehydrazide hydrochloride], the inhibition at 30 µM at CtPilB turned out to be 32 ± 4%.
Same read-out and setting: with `N[C@H](CO)C(=O)N/N=C/c1cccc(O)c1O` [8d, (R,E)-2-Amino-N′-(2,3-dihydroxybenzylidene)-3-hydroxypropanehydrazide hydrochloride] the figure was 84 ± 4%.
As to `Cl.N[C@H](CS)C(=O)N/N=C/c1c(O)cccc1O` [11c, (S,E)-2-Amino-N′-(2,6-dihydroxybenzylidene)-3-mercaptopropanehydrazide hydrochloride], the “Inhibition of apyrase ATPase activity” value in the experiment with apyrase was “no significant difference”. For the same compound, on CtPilB, the IC50 worked out at 580 nM, the inhibition at 3 µM turned out to be 90 ± 1% and the inhibition at 30 µM amounted to 97 ± 11%. The “Potency relative to benserazide” value on CtPilB (ratio of IC50 values) came out at 6 fold.
Regarding `COc1ccc(/C=N/NC(=O)[C@H](N)CO)c(OC)c1OC.Cl` [8l, (R,E)-2-Amino-3-hydroxy-N′-(2,3,4-trimethoxybenzylidene)propanehydrazide hydrochloride], the “Activity against PilB (in words)” value at CtPilB (screen at 3 and 30 μM) is on record as “essentially had no activity”.
For the compound `NNC(=O)[C@@H](N)CO` [compound 4, (S)-2-Amino-3-hydroxypropanehydrazide dihydrochloride], the inhibition at 30 µM on CtPilB amounted to 27 ± 19%.
`N[C@H](CO)C(=O)NNCc1c(O)cccc1O` [7g, (R)-2-Amino-N′-(2,6-dihydroxybenzyl)-3-hydroxypropanehydrazide hydrochloride]: at CtPilB, the inhibition at 3 µM is 32 ± 12% and the inhibition at 30 µM amounted to 74 ± 5%.
For `N[C@H](CO)C(=O)NNCc1cccc(O)c1O` [7d, (R)-2-Amino-N′-(2,3-dihydroxybenzyl)-3-hydroxypropanehydrazide hydrochloride], in that order: 19 ± 12% and 78.2 ± 4%.
In the case of `COc1cccc(O)c1/C=N/NC(=O)[C@H](N)CO` [8h, (R,E)-2-Amino-3-hydroxy-N′-(2-hydroxy-6-methoxybenzylidene)propanehydrazide hydrochloride], at CtPilB, the inhibition at 30 µM was 67 ± 4%.
With `C[C@@H](N)C(=O)N/N=C/c1c(O)cccc1O` [11b, (R,E)-2-amino-N′-(2,6-dihydroxybenzylidene)propanehydrazide hydrochloride], at CtPilB, the inhibition at 3 µM turned out to be 26 ± 11% and the inhibition at 30 µM was 87 ± 4%.
Turning to `Cl.N[C@H](CO)C(=O)N/N=C/c1c(O)ccc(O)c1O` [8k, (R,E)-2-Amino-3-hydroxy-N′-(2,3,6-trihydroxybenzylidene)propanehydrazide hydrochloride], the “Inhibition of apyrase ATPase activity” value in the experiment with apyrase is reported as “no significant difference”. Moreover, at CtPilB, the IC50 stood at 1060 nM, the inhibition at 3 µM was 71 ± 4% and the inhibition at 30 µM was 91 ± 8%.
In the case of `N[C@H](CO)C(=O)N/N=C/c1ccccc1O` [8a, (R,E)-2-Amino-3-hydroxy-N′-(2-hydroxybenzylidene)propanehydrazide hydrochloride], at CtPilB, the inhibition at 30 µM turned out to be 23 ± 21%.
For the compound `N[C@H](CO)C(=O)N/N=C/c1cccc(O)c1` [8b, (R,E)-2-Amino-3-hydroxy-N′-(3-hydroxybenzylidene)propanehydrazide hydrochloride], at CtPilB, the inhibition at 30 µM was 18 ± 9%.
On CtPilB (dose–response 0.01–50 μM, benserazide as control), `N[C@H](CO)C(=O)N/N=C/c1c(O)cccc1O` [8g, (R,E)-2-Amino-N′-(2,6-dihydroxybenzylidene)-3-hydroxypropanehydrazide hydrochloride] showed an IC50 of 1320 nM. On CtPilB, the inhibition at 3 µM worked out at 65 ± 5% and the inhibition at 30 µM came to 86 ± 3%.
